Test results: ChEMBL document CHEMBL4196064, “Identification of Pyrazolo[3,4-e][1,4]thiazepin based CYP51 inhibitors as potential Chagas disease therapeutic alternative: In vitro and in vivo evaluation, binding mode prediction and SAR exploration” (Eur J Med Chem, 2018)
≈ marks a conversion by molar mass, not a printed value. Values belong to the molecule of their own block, whether it stands above or below them. Calls of active or inactive are those of the source. The calls are words filed in the database; no cut-off is given here.

Tests used:
[1] = Selectivity index, ratio of LC50 for mouse L929 cells by light microscopic analysis to EC50 for Trypanosoma cruzi Tulahuen trypomastigote forms; assay type: toxicity; settings: read-out: Selectivity Index
Trypanosoma cruzi [2] = test: Antitrypanosomal activity against bloodstream trypomastigote stage of Trypanosoma cruzi Y measured after 2 hrs by light microscopic analysis; assay type: functional, organism-based
How it was run: (§1)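 Y strain bloodstream trypomastigotes from heart puncture of infected mice, at 5x10⁶/mL in RPMI 1640 with 5% FBS. Incubated at 37℃ with 0–50 µM for 2 or 24 h. […] Mean ± SD.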

[3] = Cytotoxicity against mouse L929 cells assessed as reduction in cell viability after 96 hrs by light microscopic analysis; assay type: cell-based; settings: read-out: LC50
How it was run: (§2)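 L929 fibroblasts (4x10^3 cells/well) in RPMI 1640 with 10% FBS, incubated at 37°C with increasing concentrations for 96 h. Viability was read with AlamarBlue (6 h incubation, absorbance at 600 nm) and confirmed by light microscopy.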

[4] = Selectivity index, ratio of LC50 for Swiss Webster mouse cardiac cells by prestoblue assay to EC50 for bloodstream trypomastigote stage of Trypanosoma cruzi Y measured after 24 hrs; assay type: toxicity; settings: read-out: Selectivity Index
How it was run: (§3)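 The ratio is cardiac-cell LC50 (24 h) over the 24 h EC50 against Y-strain bloodstream trypomastigotes. Trypomastigotes (5x10^6/mL) were exposed to 0-50 µM at 37°C in RPMI with 5% FBS. Surviving parasites were counted in a Neubauer chamber, and the EC50 is the concentration halving the parasite number.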

[5] = Selectivity index, ratio of LC50 for Swiss Webster mouse cardiac cells by light microscopic analysis to EC50 for bloodstream trypomastigote stage of Trypanosoma cruzi Y measured after 24 hrs; assay type: toxicity; settings: read-out: Selectivity Index; how it was run: as §3
[6] = Cytotoxicity against Swiss Webster mouse cardiac cells assessed as reduction in cell viability after 24 hrs by light microscopic analysis; assay type: cell-based, Cardiac Muscle Cell; settings: read-out: LC50
How it was run: (§4)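 Primary cardiac cells from Swiss Webster mouse embryos, cultured at 37°C in DMEM with 5% FBS, CaCl2, glutamine and chick embryo extract. Uninfected cultures were exposed to increasing concentrations for 24 h. Viability was read with PrestoBlue (5 h incubation, absorbance at 570 nm) and checked by light microscopy for morphology.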

[7] = Cytotoxicity against Swiss Webster mouse cardiac cells assessed as reduction in cell viability after 24 hrs by prestoblue assay; assay type: cell-based, Cardiac Muscle Cell; settings: read-out: LC50; how it was run: as §4
Trypanosoma cruzi [8] = test: Antitrypanosomal activity against bloodstream trypomastigote stage of Trypanosoma cruzi Y infected in Swiss Webster mouse assessed as mouse survival at 100 mg/kg, po administered daily on day 5 to 9 measured daily until 30 days post dose relative to control; assay type: functional
How it was run: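 Male Swiss Webster mice (18-20 g) were infected i.p. with 10^4 Y-strain bloodstream trypomastigotes. Benznidazole was given in sterile water with 3% Tween 80, 0.1 mL p.o. daily from 5 to 9 dpi. Mice were checked daily for mortality until 30 days post treatment, and the result was expressed as percentage cumulative mortality.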

[9] = Cytotoxicity against mouse L929 cells assessed as reduction in cell viability after 96 hrs by Alamarblue assay; assay type: cell-based; settings: read-out: LC50; how it was run: as §2
Trypanosoma cruzi [10] = test: Antitrypanosomal activity against bloodstream trypomastigote stage of Trypanosoma cruzi Y measured after 24 hrs by light microscopic analysis; assay type: functional, organism-based; how it was run: as §1
[11] = Selectivity index, ratio of LC50 for mouse L929 cells by Alamarblue assay to EC50 for Trypanosoma cruzi Tulahuen trypomastigote forms; assay type: toxicity; settings: read-out: Selectivity Index
Trypanosoma cruzi [12] = test: Antitrypanosomal activity against bloodstream trypomastigote stage of Trypanosoma cruzi Y infected in Swiss Webster mouse assessed as reduction in parasitemia at 100 mg/kg, po administered daily on day 5 to 9 post infection relative to control; assay type: functional; design: scale not given: the % may be the effect or the level left
How it was run: (§5)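 Male Swiss Webster mice (18–20 g) infected i.p. with 10^4 Y strain bloodstream trypomastigotes. Treatment given days 5–9 post infection: test compound i.p. 5–20 mg/kg/day (0.1 mL, DMSO then 20% Trappsol) or Bz 100 mg/kg/day p.o. (3% Tween 80 in water). Controls infected, vehicle only. Parasitemia counted by Pizzi-Brener in 5 µL tail blood; mortality checked daily to 30 days post treatment.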

Trypanosoma cruzi [13] = test: Antitrypanosomal activity against bloodstream trypomastigote stage of Trypanosoma cruzi Y infected in Swiss Webster mouse assessed as reduction in parasitemia at 100 mg/kg, po administered daily measured at day 8 post infection; assay type: functional, organism-based
Trypanosoma cruzi [14] = test: Antitrypanosomal activity against Trypanosoma cruzi Tulahuen trypomastigote forms infected in mouse L929 cells assessed as reduction in infection level at 10 to 12 uM after 96 hrs by beta-galactosidase reporter gene assay relative to control; assay type: functional; design: scale not given: the % may be the effect or the level left
How it was run: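 L929 cells infected 2 h with tissue culture-derived β-galactosidase-expressing Tulahuen trypomastigotes at 10:1 parasite/host cell ratio, rinsed, and held 48 h at 37℃. Single fixed concentration (10-12 µM) then applied, 96 h. Absorbance read at 570 nm; growth inhibition expressed relative to untreated cells. DMSO not above 0.6 %.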

Trypanosoma cruzi [15] = test: Antitrypanosomal activity against Trypanosoma cruzi Tulahuen trypomastigote forms infected in mouse L929 cells assessed as reduction in parasite load after 96 hrs by beta-galactosidase reporter gene assay; assay type: functional, organism-based; settings: L929, 96 h
How it was run: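 L929 cells infected 2 h with tissue culture-derived Tulahuen β-galactosidase trypomastigotes (10:1 parasite/host cell), rinsed with saline, and left 48 h at 37℃. Increasing non-toxic concentrations applied for 96 h. Absorbance read at 570 nm, % growth inhibition versus untreated cells, EC50 derived; mean ± SD. DMSO not above 0.6 %.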

[16] = target: Sterol 14-alpha demethylase (Trypanosoma cruzi (strain CL Brener)) (UniProt Q7Z1V1); test: Inhibition of recombinant Trypanosoma cruzi Tulahuen CYP51 expressed in Escherichia coli JM109 cell membranes assessed as residual activity at 0.33 uM by fluorescence based analysis (reference value: 95%)
Trypanosoma cruzi [17] = test: Antitrypanosomal activity against bloodstream trypomastigote stage of Trypanosoma cruzi Y infected in Swiss Webster mouse assessed as reduction in parasitemia at 5 mg/kg, ip administered daily on day 5 to 9 post infection relative to control; assay type: functional; design: scale not given: the % may be the effect or the level left; how it was run: as §5
[18] = target: Sterol 14-alpha demethylase (Trypanosoma cruzi (strain CL Brener), UniProt Q7Z1V1); test: Inhibition of recombinant Trypanosoma cruzi Tulahuen CYP51 expressed in Escherichia coli JM109 cell membranes assessed as […] by fluorescence based analysis
Trypanosoma cruzi [19] = test: Trypanocidal activity against Trypanosoma cruzi Sylvio X10/7 intracellular amastigotes forms measured every 24 hrs for 96 hrs by time-kill assay; assay type: functional
[20] = Acute toxicity in ip dosed Swiss Webster mouse measured 48 hrs post dose; assay type: organism-based; settings: in vivo
How it was run: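 Female Swiss Webster mice (20 to 23 g) injected intraperitoneally with increasing doses up to 200 mg/kg, n = 2 mice per assay, two assays. Animals inspected for toxic and subtoxic signs under OECD guidelines; NOAEL determined 48 h after injection. Vehicle: DMSO then Trappsol, in vivo vehicle not above 20 %.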

Trypanosoma cruzi [21] = test: Antitrypanosomal activity against bloodstream trypomastigote stage of Trypanosoma cruzi Y infected in Swiss Webster mouse assessed as reduction in parasitemia at 20 mg/kg, ip administered daily on day 5 to 9 post infection relative to control; assay type: functional; design: scale not given: the % may be the effect or the level left; how it was run: as §5
Trypanosoma cruzi [22] = test: Antitrypanosomal activity against bloodstream trypomastigote stage of Trypanosoma cruzi Y infected in Swiss Webster mouse assessed as increase in mouse survival at 5 to 20 mg/kg, ip administered daily on day 5 to 9 measured daily until 30 days post dose relative to control; assay type: functional, organism-based; how it was run: as §5
[23] = target: Sterol 14-alpha demethylase (Trypanosoma cruzi (strain CL Brener)) (UniProt Q7Z1V1); test: Inhibition of recombinant Trypanosoma cruzi Tulahuen CYP51 expressed in Escherichia coli JM109 cell membranes assessed as residual activity at 3.3 uM by fluorescence based analysis (reference value: 95%)
[24] = target: Sterol 14-alpha demethylase (Trypanosoma cruzi (strain CL Brener)) (UniProt Q7Z1V1); test: Inhibition of recombinant Trypanosoma cruzi Tulahuen CYP51 expressed in Escherichia coli JM109 cell membranes assessed as residual activity at 0.1 uM by fluorescence based analysis (reference value: 95%)
[25] = target: Sterol 14-alpha demethylase (Trypanosoma cruzi (strain CL Brener)) (UniProt Q7Z1V1); test: Inhibition of recombinant Trypanosoma cruzi Tulahuen CYP51 expressed in Escherichia coli JM109 cell membranes assessed as residual activity at 1 uM by fluorescence based analysis (reference value: 95%)
[26] = target: Sterol 14-alpha demethylase (Trypanosoma cruzi (strain CL Brener)) (UniProt Q7Z1V1); test: Inhibition of recombinant Trypanosoma cruzi Tulahuen CYP51 expressed in Escherichia coli JM109 cell membranes assessed as residual activity at 10 uM by fluorescence based analysis (reference value: 95%)
Trypanosoma cruzi [27] = test: Antitrypanosomal activity against bloodstream trypomastigote stage of Trypanosoma cruzi Y infected in Swiss Webster mouse assessed as reduction in parasitemia at 10 mg/kg, ip administered daily on day 5 to 9 post infection relative to control; assay type: functional; design: scale not given: the % may be the effect or the level left; how it was run: as §5
Trypanosoma cruzi [28] = test: Antitrypanosomal activity against Trypanosoma cruzi Sylvio X10/7 intracellular amastigotes forms assessed as reduction in number of amastigotes per host cell measured every 24 hrs for 96 hrs by time-kill assay; assay type: functional, organism-based
Trypanosoma cruzi [29] = test: Trypanocidal activity against Trypanosoma cruzi Sylvio X10/7 intracellular amastigotes forms assessed as inhibition of maximum parasite growth measured every 24 hrs for 96 hrs by time-kill assay relative to control; assay type: functional
[30] = target: Sterol 14-alpha demethylase (Trypanosoma cruzi (strain CL Brener)) (UniProt Q7Z1V1); test: Inhibition of recombinant Trypanosoma cruzi Tulahuen CYP51 expressed in Escherichia coli JM109 cell membranes assessed as residual activity at 0.01 uM by fluorescence based analysis (reference value: 95%)
[31] = target: Sterol 14-alpha demethylase (Trypanosoma cruzi (strain CL Brener)) (UniProt Q7Z1V1); test: Inhibition of recombinant Trypanosoma cruzi Tulahuen CYP51 expressed in Escherichia coli JM109 cell membranes assessed as residual activity at 0.033 uM by fluorescence based analysis (reference value: 95%)
[32] = target: Sterol 14-alpha demethylase (Trypanosoma cruzi (strain CL Brener)) (UniProt Q7Z1V1); test: Potency index, ratio of fluconazole IC50 to compound IC50 for recombinant Trypanosoma cruzi Tulahuen CYP51

Chain of Sterol 14-alpha demethylase (Trypanosoma cruzi (strain CL Brener)) (Q7Z1V1 whole entry, looked up): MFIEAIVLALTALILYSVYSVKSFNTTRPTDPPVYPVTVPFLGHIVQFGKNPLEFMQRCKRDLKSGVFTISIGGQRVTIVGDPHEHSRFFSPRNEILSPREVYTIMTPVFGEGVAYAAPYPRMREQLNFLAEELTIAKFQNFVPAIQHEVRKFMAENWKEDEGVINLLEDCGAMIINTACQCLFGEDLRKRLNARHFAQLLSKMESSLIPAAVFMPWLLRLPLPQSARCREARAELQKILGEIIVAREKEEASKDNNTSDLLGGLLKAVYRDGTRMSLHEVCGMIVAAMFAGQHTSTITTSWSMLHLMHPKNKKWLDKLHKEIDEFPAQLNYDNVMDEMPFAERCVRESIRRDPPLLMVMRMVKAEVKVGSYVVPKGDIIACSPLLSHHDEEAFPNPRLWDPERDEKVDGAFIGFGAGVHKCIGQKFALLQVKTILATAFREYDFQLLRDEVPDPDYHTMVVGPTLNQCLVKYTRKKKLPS
Chain of Sterol 14-alpha demethylase (Q7Z1V1 whole entry): as the sequence (Q7Z1V1 whole entry, looked up) above

Structure (SMILES): O=C(Cn1ccnc1[N+](=O)[O-])NCc1ccccc1 [BENZNIDAZOLE]
selectivity ratio [1]: > 53
EC50 (Trypanosoma cruzi [2]): 10 to 50 µM
CC50 at 96 h [3]: > 200 µM
selectivity ratio at 24 h [4]: > 12
selectivity ratio at 24 h [5]: > 12
CC50 at 24 h [6]: > 200 µM
CC50 at 24 h [7]: > 200 µM
survival at 100 mg/kg (Trypanosoma cruzi [8]): 100%
CC50 at 96 h [9]: > 200 µM
EC50 (Trypanosoma cruzi [10]): 6.02 to 16.9 µM
selectivity ratio [11]: > 53
Activity (Trypanosoma cruzi [12]): 100%
Activity (Trypanosoma cruzi [13]): Active
Activity (Trypanosoma cruzi [14]): 89.3%
EC50 (Trypanosoma cruzi [15]): 2.63 to 3.79 µM

Activity [16]: 0%
IC50 [18]: 0.1 µM
EC50 (Trypanosoma cruzi [2]): > 10 µM
Activity [23]: 1.2%
Activity [24]: 49.5%
Activity [25]: 5.4%
Activity [26]: 0%
Activity [30]: 89.9%
Activity [31]: 75.8%
EC50 (Trypanosoma cruzi [10]): 4 µM
Ratio IC50 [32]: 8
EC50 (Trypanosoma cruzi [15]): 3.86 µM
Structure (SMILES): Cc1n[nH]c2c1[C@@H](c1ccc(OCc3ccccc3Cl)cc1)S[C@@H](C)C(=O)N2
Activity (Trypanosoma cruzi [17]): 30%
MIC (Trypanosoma cruzi [19]): 17 µM (≈ 7.04 µg/mL)
NOAEL at 48 h [20]: > 50 mg/kg
Activity (Trypanosoma cruzi [21]): 43%
Activity (Trypanosoma cruzi [22]): inactive
Activity (Trypanosoma cruzi [27]): 38%
EC50 (Trypanosoma cruzi [28]): 0.4 µM
Imax (Trypanosoma cruzi [29]): 94%
